Source: ChEMBL document CHEMBL1681765, “Structure-activity relationships of hypervalent organochalcogenanes as inhibitors of cysteine cathepsins V and S” (Bioorg Med Chem, 2011)

Legend:
[1] = biological target: T1, Cathepsin L2 (Homo sapiens) (UniProt O60911); assay: Inhibition of Cathepsin V at 1 umol/L for 2 mins by spectrofluorometry
T1 sequence (whole entry): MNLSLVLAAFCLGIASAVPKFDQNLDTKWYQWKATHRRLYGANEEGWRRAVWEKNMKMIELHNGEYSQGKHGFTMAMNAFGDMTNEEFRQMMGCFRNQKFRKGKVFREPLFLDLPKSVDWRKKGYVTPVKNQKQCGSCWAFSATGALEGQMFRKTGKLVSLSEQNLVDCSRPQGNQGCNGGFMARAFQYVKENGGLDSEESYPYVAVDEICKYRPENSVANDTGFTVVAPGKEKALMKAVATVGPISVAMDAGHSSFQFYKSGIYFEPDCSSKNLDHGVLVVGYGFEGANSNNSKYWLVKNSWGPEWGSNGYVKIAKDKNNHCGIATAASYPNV
How it was run: (§1)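 Enzyme pre-incubated with inhibitor (1 µmol L⁻¹) for 2 min at 37 °C in enzyme-specific buffer (cathepsin S: 50 mmol L⁻¹ sodium phosphate pH 6.5, 2.5 mmol L⁻¹ EDTA; cathepsin V: 50 mmol L⁻¹ sodium acetate pH 5.5, 2.5 mmol L⁻¹ EDTA). Then Cbz-Phe-Arg-AMC (1 µmol L⁻¹) added; fluorescence ex 380/em 460 nm. Residual activity as percentage of uninhibited control; triplicate.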

[2] = biological target: Cathepsin S (Homo sapiens) (UniProt P25774); assay: Inhibition of Cathepsin S at 1 umol/L for 2 mins by spectrofluorometry; how it was run: as §1
[3] = biological target: T1, Cathepsin L2 (Homo sapiens); assay: Inhibition of Cathepsin V assessed as second-order inactivation rate constant by spectrofluorometry
How it was run: (§2)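 Continuous assay: substrate Cbz-Phe-Arg-AMC kept 10-fold below KM, with varying inhibitor concentrations, in enzyme-specific buffer (cathepsin S: phosphate pH 6.5, 2.5 mmol L⁻¹ EDTA; cathepsin V: acetate pH 5.5, 2.5 mmol L⁻¹ EDTA). AMC fluorescence ex 380/em 460 nm. Progress curves fit to P = (vz/kobs)[1−exp(−kobs·t)] + d to obtain kobs.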

[4] = biological target: Cathepsin S (Homo sapiens) (UniProt P25774); assay: Inhibition of Cathepsin S assessed as second-order inactivation rate constant by spectrofluorometry; design: unit not given here; how it was run: as §2

Sequence of Cathepsin S (Homo sapiens) (P25774 115-331 limits assumed): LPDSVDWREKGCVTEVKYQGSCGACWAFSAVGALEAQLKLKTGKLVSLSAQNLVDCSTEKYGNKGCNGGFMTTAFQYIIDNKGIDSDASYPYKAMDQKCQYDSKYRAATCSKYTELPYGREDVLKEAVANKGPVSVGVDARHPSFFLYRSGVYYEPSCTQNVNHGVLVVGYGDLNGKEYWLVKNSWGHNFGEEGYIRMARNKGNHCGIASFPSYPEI

Row | Compound | inhibition [1] [%] | inhibition [2] [%] | Activity [3] [mol/L/s] | Activity [4]
1 | CCCC[Te](Cl)(Cl)c1ccccc1[C@H](C)OC | 90 | 85 | 2400 | 1800
2 | CCCC[Te](Br)(Br)c1ccccc1COC | 90 | 96 | 26400 | 4400
3 | CCCC[Te](Cl)(Cl)c1ccccc1[C@@H](C)OC | 90 | 85 | 2500 | 1800
4 | CCCC[Te](Cl)(Cl)c1ccccc1COC | 90 | 85 | 11600 | 1300
5 | CCCC[Te](Br)(Br)c1ccccc1[C@H](C)OC | 90 | > 90 | 7400 | 4900
6 | CCCC[Se](Br)(Br)c1ccccc1COC | – | – | 3400 | 4000
7 | CCCC[Se](Br)(Br)c1ccccc1[C@H](C)OC | – | – | 2200 | 2900
8 | CCCC[Te](Br)(Br)c1ccccc1[C@@H](C)OC | 90 | > 90 | 3900 | 2500
9 | CCCC[Se](Cl)(Cl)c1ccccc1[C@@H](C)OC | – | – | 900 | 1200
10 | CCCC[Se](Br)(Br)c1ccccc1[C@@H](C)OC | – | – | 1000 | 2200
11 | CCCC[Se](Cl)(Cl)c1ccccc1[C@H](C)OC | – | – | 1000 | 1500
12 | CCCC[Se](Cl)(Cl)c1ccccc1COC | – | – | 500 | 1500
